This is an account of results in ChEMBL document CHEMBL3414548, “Luotonin-A based quinazolinones cause apoptosis and senescence via HDAC inhibition and activation of tumor suppressor proteins in HeLa cells” (Eur J Med Chem, 2015).

The test system of assay [1] is HeLa. The experiment in a line: Upregulation of p21 mRNA expression in human HeLa cells at 4 uM after 48 hrs by RT-PCR analysis. The assay is classed as functional, cell-based. An outline of the steps:
(§1)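 HeLa cells were treated at 4 μM for 48 h before RNA isolation. cDNA was amplified by RT-PCR with gene-specific primers, using GAPDH as loading control. Products were run on 1% agarose gel with ethidium bromide, and band intensity was quantified by densitometry.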

In assay [2] the test system is HeLa. Description: Downregulation of EZH2 mRNA expression in human HeLa cells at 4 uM after 48 hrs by RT-PCR analysis. The assay is classed as functional, cell-based. An outline of the steps: as §1
Assay [3] concerns HeLa. The experiment in a line: Cell cycle arrest in human HeLa cells assessed as accumulation at G2/M phase at 4 uM after 48 hrs by propidium iodide staining-based flow cytometric analysis (reference value: 31%). The assay is classed as functional. (In general: In flow cytometry, cells or beads pass a laser one at a time.)
Assay [4] concerns HeLa. The experiment in a line: Cell cycle arrest in human HeLa cells assessed as accumulation at S phase at 4 uM after 48 hrs by propidium iodide staining-based flow cytometric analysis (reference value: 7%). The assay is classed as functional.
The subject of assay [5] is HeLa. Description: Cell cycle arrest in human HeLa cells assessed as accumulation at G0 phase at 8 uM after 48 hrs by propidium iodide staining-based flow cytometric analysis (reference value: 3%). It is filed as functional.
The test system of assay [6] is HeLa. Description: Cell cycle arrest in human HeLa cells assessed as accumulation at G1 phase at 8 uM after 48 hrs by propidium iodide staining-based flow cytometric analysis (reference value: 68%). It is filed as functional.
For assay [7], the system named is HEK293. The experiment in a line: Selectivity index, ratio of IC50 for HEK cells to IC50 for human MCF7 cells. The assay is classed as functional. The method, boiled down: (§2)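 Selectivity index is IC50 in normal HEK cells divided by IC50 in the cancer cell line.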
The test system of assay [8] is HeLa. Description: Induction of senescence in human HeLa cells at 4 uM after 72 hrs by X-gal staining-based beta-galactosidase assay. The assay is classed as functional, cell-based. An outline of the steps: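 HeLa cells in chamber slides were treated at 4 μM for 72 h. They were fixed in 3% paraformaldehyde and then in methanol at 4 °C. Staining used X-gal in sodium phosphate buffer with ferro/ferricyanide, 1 mM MgCl₂ and citric acid for 24 h. Senescent cells were scored by microscopy as enlarged, flattened and blue.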

Assay [9] concerns HeLa. The experiment in a line: Selectivity index, ratio of IC50 for HEK cells to IC50 for human HeLa cells. The assay is classed as functional. An outline of the steps:
as §2

Assay [10] relates to HEK293. The experiment in a line: Selectivity index, ratio of IC50 for HEK cells to IC50 for human K562 cells. The assay is classed as functional. The method, boiled down: as §2
The subject of assay [11] is HeLa. Description: Cytotoxicity against human HeLa cells after 72 hrs by MTT assay. The assay is classed as functional, cell-based. An outline of the steps: (§3)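 Cells were seeded at 1×10⁴ per well and preincubated 18 h at 37 °C, 5% CO₂. They were then exposed to 1–256 μM for 72 h with DMSO ≤0.25%. MTT was added for 2 h and formazan was solubilized in extraction buffer before reading OD at 570 nm. IC50 is mean ± SD of three independent experiments. HEK is the normal-cell line; cancer lines were grown in DMEM with 10% serum.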
In general terms: Tetrazolium assays rely on reduction of a dye to a coloured formazan, in cell work by metabolically active cells.

In the next assay the test system is K562. The experiment in a line: Cytotoxicity against human K562 cells after 72 hrs by MTT assay. The note with it: K562, 72 h. The assay is classed as functional, cell-based. An outline of the steps: as §3
Assay [12] in a line: Cytotoxicity against HEK cells after 72 hrs by MTT assay. The note with it: Homo sapiens, HEK293, 72 h. The assay is classed as cell-based. An outline of the steps: as §3
For assay [13], the system named is HeLa. The experiment in a line: Change in HDAC-6 mRNA expression in human HeLa cells at 4 uM after 48 hrs by RT-PCR analysis. It is filed as functional, cell-based. An outline of the steps: as §1
Assay [14] concerns HeLa. The experiment in a line: Upregulation of p53 mRNA expression in human HeLa cells at 4 uM after 48 hrs by RT-PCR analysis. It is filed as functional, cell-based. An outline of the steps: as §1
Assay [15] concerns HeLa. Description: Induction of human p16 promoter activity transfected in human HeLa cells at 4 uM after 48 hrs by luciferase-based luminescence assay. The assay is classed as cell-based. The method, boiled down: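 A 1.4 kb human p16 promoter in pGL3-basic luciferase vector was co-transfected into HeLa with a β-gal plasmid. Cells were then treated at 4 μM for 48 h. Lysate luciferase luminescence was normalized to β-galactosidase as internal control.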

For assay [16], the system named is HeLa. Description: Cell cycle arrest in human HeLa cells assessed as accumulation at S phase at 8 uM after 48 hrs by propidium iodide staining-based flow cytometric analysis (reference value: 10%). The assay is classed as functional.
Assay [17] has as its system HeLa. The experiment in a line: Cell cycle arrest in human HeLa cells assessed as accumulation at G2/M phase at 4 uM after 48 hrs by propidium iodide staining-based flow cytometric analysis (reference value: 19%).
The test system of assay [18] is HeLa. Description: Cell cycle arrest in human HeLa cells assessed as accumulation at G0/G1 phase at 4 uM after 48 hrs by propidium iodide staining-based flow cytometric analysis (reference value: 62%). It is filed as functional.
The subject of assay [19] is HeLa. The experiment in a line: Downregulation of HDAC-2 mRNA expression in human HeLa cells at 4 uM after 48 hrs by RT-PCR analysis. The assay is classed as functional, cell-based. An outline of the steps:
as §1

The next assay concerns MCF7. The experiment in a line: Cytotoxicity against human MCF7 cells after 72 hrs by MTT assay. The assay is classed as functional, cell-based. As to conditions: MCF7, 72 h. The method, boiled down: as §3
Assay [20] concerns HeLa. The experiment in a line: Downregulation of HDAC-1 mRNA expression in human HeLa cells at 4 uM after 48 hrs by RT-PCR analysis. The assay is classed as functional, cell-based. An outline of the steps:
as §1

Assay [21] addresses Histone deacetylase (HDAC1 and HDAC2) (Homo sapiens, UniProt Q13547+Q92769). Description: Inhibition of HDAC1/2 in human HeLa cells using color de lys as substrate after 30 mins by colorimetric analysis. It is filed as cell-based. The method, boiled down: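 HeLa cells were treated at 4 μM, with TSA as reference. Samples were then incubated 30 min with Color de Lys substrate and HDAC-1/2. Developer yields a yellow product, and absorbance was read at 405 nm.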

The test system of assay [22] is HeLa. The experiment in a line: Downregulation of HDAC-5 mRNA expression in human HeLa cells at 4 uM after 48 hrs by RT-PCR analysis. It is filed as functional, cell-based. An outline of the steps: as §1
Assay [23] deals with HeLa. Description: Change in HDAC-7 mRNA expression in human HeLa cells at 4 uM after 48 hrs by RT-PCR analysis. It is filed as functional, cell-based. An outline of the steps: as §1

Activity calls are given as the source filed them. The calls are words filed in the database; no cut-off is given here.

As for `Cc1nc2ccccc2c(=O)n1-c1ccccc1Cn1cc(-c2ccccc2)nn1`, the result in the assay with HeLa [1], with HeLa [2], with HeLa [8], in the assay with HeLa [14], in the assay on HeLa [15] and in the assay on HeLa [19] was Active. Besides, the result in the assay with HeLa [20] and in the assay with HeLa [22] was Active. The Activity in the assay with HeLa [3] was 18%; in the assay on HeLa [4], 6%; in the assay on HeLa [5], 7%; with HeLa [6] it was 72%; in the assay on HeLa [16], 6%; with HeLa [17], 15%. For the same molecule, in the assay on HeLa [18], the Activity is reported as 76%. The “Ratio IC50” value is 32 in the assay on HEK293 [7], 43.09 in the assay on HeLa [9] and 12.69 in the assay on HEK293 [10]. Also, the IC50 worked out at 5.94 µM with HeLa [11]; 20.2 µM in the assay on K562; 256 µM in assay [12]; 8 µM in the assay with MCF7; 2.96 µM in assay [21]. Also, the result in the assay on HeLa [13] and in the assay on HeLa [23] was inactive.
Turning to `COc1cccc2c1C(=O)c1c(O)c3c(c(O)c1C2=O)C[C@@](O)(C(=O)CO)C[C@@H]3O[C@H]1C[C@H](N)[C@H](O)[C@H](C)O1`, the outcome in the assay with HeLa [1], in the assay on HeLa [2], in the assay with HeLa [8], with HeLa [14], in the assay on HeLa [15] and with HeLa [19] was Active. For the same molecule, the result in the assay on HeLa [20] and in the assay on HeLa [22] was Active. Further, the outcome with HeLa [13] and in the assay with HeLa [23] was inactive.
For the molecule `O=c1c2ccccc2nc2n1Cc1cc3ccccc3nc1-2` [LUOTONIN A], the outcome in the assay on HeLa [1], with HeLa [2], in the assay on HeLa [8], in the assay on HeLa [14], in the assay on HeLa [15] and with HeLa [19] was Active. The result in the assay with HeLa [20] and with HeLa [22] was Active. For the same molecule, the Activity is 20% with HeLa [3]; 5% in the assay with HeLa [4]; 5% in the assay with HeLa [5]; 72% in the assay with HeLa [6]; 5% with HeLa [16]; 17% with HeLa [17]. Besides, the Activity in the assay on HeLa [18] was 75%. In addition, the “Ratio IC50” value in the assay on HEK293 [7] is 6.25; in the assay on HeLa [9], 9.76; in the assay with HEK293 [10] it was 2.01. The IC50 with HeLa [11] worked out at 5.94 µM; with K562, 28.8 µM; in assay [12], 58 µM; with MCF7, 9.28 µM; in [21], 6.4 µM. Further, the result with HeLa [13] and with HeLa [23] was inactive.
As for `COc1cc2nc(C)n(-c3ccccc3Cn3cc(S)nn3)c(=O)c2cc1OC`, the Activity in the assay on HeLa [3] turned out to be 23%; in the assay with HeLa [4], 6%; in the assay with HeLa [5], 5%; in the assay with HeLa [6], 70%; in the assay on HeLa [16], 5%; in the assay with HeLa [17], 20%. Also, the Activity in the assay with HeLa [18] is 71%. Further, the results for the “Ratio IC50” value with HEK293 [7], in the assay with HeLa [9] and in the assay with HEK293 [10] were 21.9, 20.38 and 7.03, respectively. Moreover, the IC50 in the assay on HeLa [11] was 10.5 µM; in the assay on K562, 30.4 µM; in assay [12], 214 µM; in the assay with MCF7 it was 9.77 µM.

What is called IC50 is the midpoint of a concentration-inhibition curve. A higher IC50 goes with lower potency.
